The structures appear in SMILES notation. Unmarked numbers belong to inactive results. Records with an inconclusive call do not appear. Activity calls are given as the source filed them.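 How the source made its calls, unless noted: active means inhibition over a set limit, the all-compound mean plus 3 SD, in both replicate runs; inconclusive means over that limit in just one replicate run; inactive means at or under that limit in both runs.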

Assay [1] in a line: OD615 S. cerevisiae growth inhibition, permissive medium, pilot counter-assay, permissive growth control for S. cerevisiae lifespan shortening project (AID 705;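 active means growth inhibition above 25% in both replicates, a cutoff set 3 SD above the mean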). Particulars: OD615, 24 h, at 10 µM, hits give high values. An outline of the steps:
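Test system: Saccharomyces cerevisiae strain carrying genetically modified DeaD replicative-lifespan system; buffer or medium: SC raffinose/galactose permissive medium; dosing: one dose 10 µM, DMSO 0.25% final; times: 24 h exposure, 30 °C; measured by: OD at 615 nm; read-out basis: growth inhibition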

A short description of assay [2]: Restrictive medium S. cerevisiae growth inhibition, OD615, pilot screen of yeast lifespan reduction project, restrictive growth control (AID 706;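 active means growth inhibition above a set limit, 3 SD over mean compound inhibition, in both replicates, cut at about 43% in these data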;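 further: modified DeaD lifespan yeast strain shifted to restrictive glucose medium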). The note with it: OD615, 48 h, at 10 µM, hits give high values. An outline of the steps: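 material = engineered S. cerevisiae DeaD strain | buffer or medium = glucose-based CSMM-D restrictive medium | dosing = one concentration, 10 µM final, 0.25% DMSO | schedule = 4 h pre-growth plus 48 h compound exposure, 30 °C | detection = OD615 absorbance reading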

Assay [3] in a line: viability gain of MRP-1-high H69AR cells under doxorubicin, pilot screen, MRP-1 activator project, CellTiter-Glo, duplicate (AID 807;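 active means viability increase at or above a cutoff of the median across tested compounds plus 3 SD, cut at about 8.5% in these data, passing the limit was not always enough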;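 further: compound pretreatment 18-22 h then 72 h combined with doxorubicin; 0% = doxorubicin alone and 100% = vehicle without doxorubicin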). Particulars: H69AR viability with doxorubicin, CellTiter-Glo luminescence; at 10 µM; hits give high values.
A short description of assay [4]: growth suppression of beta-catenin knockout HCT116, pilot screen, human colon tumor cells (AID 823;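 active means cell viability at or below a set limit in both duplicate runs, the limit being the all-compound median minus 4 SD, cut at about 23% in these data, passing the limit was not always enough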;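 further: 0% = wells killed by 20 µM Hyamine and 100% = untreated DMSO cell wells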). The note with it: CellTiter-Glo, 60 h, at 10 µM, hits give low values.
Assay [5] in a line: growth suppression of PTEN-deleted HCT116, pilot screen, cell-based, HCT116 clonal line, CellTiter-Glo (AID 824;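 active means viability at or below 27.92% in each of two runs, the all-compound median minus 4 SD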;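 further: 0% = 20 µM Hyamine control and 100% = vehicle cell control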). The note with it: 60 h, at 10 µM, hits give low values. A general note: In ATP-based viability assays light output follows the ATP content of the culture.
The nature of assay [6]: inhibitors of the yeast RAM network, pilot screen, dse1pr::URA3 reporter, 5-FOA selection (AID 869).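 Further: 0% = DMSO wells with no growth and 100% = 10 µM 1-NA-PP1 with full growth; RAM network block rescues cells from 5-FOA so hits raise OD615 growth.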 The note with it: S. cerevisiae dse1pr::URA3 5-FOA growth, OD615, 2 d; at 10 µM; hits give high values; strain carries analog-sensitive mutant Cbk1 kinase.
A short description of assay [7]: RAM signaling pathway blockade in yeast – S. cerevisiae, Pdr1DBD-CYC8 efflux-inhibited sensitized strain, primary screen (AID 1298;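 active means RAM network inhibition above 8.4% in each of two replicates, 3 SD over the compound average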;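 further: 0% = DMSO untreated cells without growth and 100% = 10 µM 1-NA-PP1 full growth; higher means more yeast growth rescued from 5-FOA killing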). The note with it: S. cerevisiae cbk1-as DSE1-URA3 strain, 5-FOA growth OD615, 2 d; at 50 µM; hits give high values.

The viability is a read-out of living cells in per cent, often relative to untreated cells. Usually inhibition stands for the relative decrease from the control value, in per cent. Regarding `c1ccc(Nc2nc3ccccc3n3cnnc23)cc1`, the growth inhibition was -1.27% in assay [1] and 10.2% in assay [2]. Further, the viability increase in assay [3] was -5.23%. For the same compound, the viability in assay [4] was 86.1%; in assay [5] it was 84.6%. For the same compound, the inhibition in assay [6] is 2.09%. Further, the RAM network inhibition in assay [7] was -0.58%.

In the case of `COc1ccc(-n2c(Cn3c(=O)sc4ccccc43)nnc2SCC(N)=O)cc1`, the results for the growth inhibition in assay [1] and in assay [2] were -10.9% and -0.695%, respectively. For the same compound, the viability increase in assay [3] is 0.09%. Also, the viability in assay [4] and in assay [5] was 101% throughout. Moreover, the inhibition in assay [6] is 1.29%. Moreover, the RAM network inhibition in assay [7] is 0.06%.

Take `O=C(Nc1ccc(Br)cc1F)c1ccc2c(c1)N(Cc1ccccc1)C(=O)CS2=O` (stereo not drawn): the results for the growth inhibition in assay [1] and in assay [2] were -7.48% and 1.12%, respectively. Also, the viability increase in assay [3] is -0.49%. Moreover, the viability is 81.1% in assay [4] and 67.8% in assay [5]. In addition, in assay [6], the inhibition was 2.64%. In assay [7], the RAM network inhibition is 2.84%.

As to `CCOC(=O)C1CCCN(c2c(Nc3cccc(C)c3)c(=O)c2=O)C1` (stereo not drawn), the growth inhibition in assay [1] is -6.7%; in assay [2] it was 2.08%. Moreover, the viability increase in assay [3] is -2.71%. In addition, the values for the viability in assay [4] and in assay [5] were 104% and 93.2%, respectively. Moreover, the inhibition in assay [6] was -0.555%. For the same compound, the RAM network inhibition in assay [7] is 2.72%.

As for `O=C(NCCC1=CCCCC1)C1CCN(c2nnc(-n3cccc3)s2)CC1`, the growth inhibition was 3.32% in assay [1] and 4.32% in assay [2]. Moreover, the viability increase in assay [3] was -0.38%. Also, the viability in assay [4] is 85.2%; in assay [5] it was 82.2%. Further, the inhibition in assay [6] was 2.42%. Moreover, the RAM network inhibition in assay [7] is 1.13%.

Take `CN(C)S(=O)(=O)Nc1ccc2c(c1)Cc1ccccc1-2`: the growth inhibition was -17.4% in assay [1] and -9.69% in assay [2]. Also, the viability increase in assay [3] was -2.09%. For the same compound, the viability was 92.3% in assay [4] and 88.5% in assay [5]. Besides, the inhibition in assay [6] is 1%. For the same compound, the RAM network inhibition in assay [7] is 4.68%.

For `COC(=O)c1nnn(Cc2ccccc2)c1N`, the growth inhibition is -6.96% in assay [1] and -7.86% in assay [2]. Also, in assay [3], the viability increase was -1.68%. Besides, the viability is 103% in assay [4] and 98.8% in assay [5]. The inhibition in assay [6] is 0.585%. For the same compound, the RAM network inhibition in assay [7] was 0.17%.

With `CCCCNc1ncnc2c1cnn2-c1ccc(Cl)cc1`, the growth inhibition in assay [1] was -7.84%; in assay [2], -18.1%. Also, in assay [3], the viability increase was -6.6%. Moreover, the values for the viability in assay [4] and in assay [5] were 17.3% (active) and 20.4% (active), respectively. In addition, the inhibition in assay [6] was 0.835%. Further, the RAM network inhibition in assay [7] is 5.62%.

With `Cc1c(C(=O)NCc2cccnc2)oc2ccccc12`, the values for the growth inhibition in assay [1] and in assay [2] were -3.83% and -5.65%, respectively. The viability increase in assay [3] is -3.9%. For the same compound, the viability in assay [4] was 99.2%; in assay [5], 87%. The inhibition in assay [6] is 1.27%. In assay [7], the RAM network inhibition is 1.07%.

On to `CCn1c(SCC(=O)NCCOc2ccccc2)nc2ccccc2c1=O`, for which the growth inhibition in assay [1] was -0.73%; in assay [2], -21.3%. In addition, the viability increase in assay [3] is -1.87%. Also, the viability in assay [4] is 93.8%; in assay [5], 92.6%. For the same compound, in assay [6], the inhibition was 1.08%. Moreover, in assay [7], the RAM network inhibition was 4.35%.

`Cc1cccc(OCC(=O)NCc2ccncc2)c1C`: the growth inhibition in assay [1] was -7.54%; in assay [2], -7.64%. Also, the viability increase in assay [3] was -1.63%. The viability in assay [4] was 99.4%; in assay [5] it was 104%. In assay [6], the inhibition was 0.525%. In assay [7], the RAM network inhibition is 4.22%.

In the case of `CC(C)C(NS(=O)(=O)c1ccc2c(c1)oc(=O)n2C)C(=O)N1CCN(C2CCCCC2)CC1` (stereo not drawn), the growth inhibition in assay [1] was -2.87%; in assay [2] it was -9.46%. The viability increase in assay [3] was -3.02%. In addition, the viability is 106% in assay [4] and 95.6% in assay [5]. In addition, in assay [6], the inhibition was 0.14%. Besides, in assay [7], the RAM network inhibition is 6.54%.

Regarding `CCCC(=O)c1ccc(N2CCOCC2)c(F)c1`, the figures for the growth inhibition in assay [1] and in assay [2] were -7.96% and -9.48%, respectively. Besides, the viability increase in assay [3] was 5.59%. In addition, the viability is 98.7% in assay [4] and 98.2% in assay [5]. In assay [6], the inhibition is -0.25%. The RAM network inhibition in assay [7] is 0.58%.

For `OC(COc1ccccc1Cl)CN1CCN(CC(O)COc2ccccc2Cl)CC1` (stereo not drawn), the growth inhibition in assay [1] was 3.62%; in assay [2], -11.8%. Also, in assay [3], the viability increase was -5.92%. The viability in assay [4] is 73.3%; in assay [5], 81.9%. Moreover, the inhibition in assay [6] is 0.495%. The RAM network inhibition in assay [7] is 3.13%.

As to `Cc1ccc(C2c3c(oc4ccc(C)cc4c3=O)C(=O)N2CCCN2CCOCC2)cc1` (stereo not drawn), the growth inhibition in assay [1] was -8.48%; in assay [2], -3.63%. Moreover, in assay [3], the viability increase was -5.72%. For the same compound, the viability in assay [4] was 77.3%; in assay [5] it was 84.1%. For the same compound, the inhibition in assay [6] was 0.99%. Besides, the RAM network inhibition in assay [7] is -1.21%.

With `CCOc1ccc(C(=O)c2nc3c(n2O)CCCC3)cc1`, the growth inhibition was -15% in assay [1] and -7.18% in assay [2]. The viability increase in assay [3] is 0.17%. Further, the values for the viability in assay [4] and in assay [5] were 91.1% and 103%, respectively. The inhibition in assay [6] was 1.41%. For the same compound, in assay [7], the RAM network inhibition was -0.74%.

As to `COc1ccc(OC)c(C2CC(=O)c3c([nH]c(C(=O)OCC4CCCO4)c3C)C2)c1` (stereo not drawn), the growth inhibition in assay [1] was -8.91%; in assay [2] it was -10.4%. Also, the viability increase in assay [3] was -4.85%. The viability in assay [4] is 43.8%; in assay [5] it was 39%. Besides, the inhibition in assay [6] is 1.52%. Besides, in assay [7], the RAM network inhibition is 0.79%.

As for `O=C1CC(c2ccco2)CC(O)=C1C=NCCO` (stereo not drawn), the growth inhibition in assay [1] was -12.7%; in assay [2], -1.73%. In addition, in assay [3], the viability increase was 0.27%. Besides, the viability in assay [4] is 104%; in assay [5] it was 105%. Moreover, the inhibition in assay [6] was 1.79%. Besides, in assay [7], the RAM network inhibition was 3.26%.

As for `CCC(=O)Nc1nc2ccccc2n1CCN1CCOCC1`, the growth inhibition was -9.48% in assay [1] and -0.375% in assay [2]. Also, the viability increase in assay [3] is -2.15%. In addition, the figures for the viability in assay [4] and in assay [5] were 98.6% and 99.3%, respectively. Besides, the inhibition in assay [6] was -0.285%. Also, in assay [7], the RAM network inhibition is 5.41%.

In the case of `Cc1ccccc1CNc1nc(N)n(-c2ccccc2)n1`, the growth inhibition was -0.29% in assay [1] and 2.71% in assay [2]. For the same compound, the viability increase in assay [3] was -1.74%. Besides, the results for the viability in assay [4] and in assay [5] were 104% and 98.1%, respectively. The inhibition in assay [6] is 0.48%. Moreover, the RAM network inhibition in assay [7] is 4.87%.

For `COc1cc(OC)c(Nc2cc(C)nc3nc(C)nn23)cc1Cl`, the growth inhibition in assay [1] was 4.72%; in assay [2], -1.03%. For the same compound, the viability increase in assay [3] is -1.47%. For the same compound, the viability in assay [4] was 106%; in assay [5], 104%. The inhibition in assay [6] was 3.52%. Besides, in assay [7], the RAM network inhibition was -0.72%.

In the case of `CCN1C(=O)c2ccc(-c3nc4ccccc4c(=O)o3)cc2C1=O`, the growth inhibition in assay [1] is -8.45%; in assay [2] it was -0.43%. Also, the viability increase in assay [3] is -0.05%. The viability is 99% in assay [4] and 94.7% in assay [5]. In addition, the inhibition in assay [6] was 1.71%. The RAM network inhibition in assay [7] was 3.16%.

With `Cc1c(NC(=O)CCCCCN2C(=O)C3C4C=CC(C4)C3C2=O)c(=O)n(-c2ccccc2)n1C` (stereo not drawn), the growth inhibition in assay [1] is 5.03%; in assay [2], 5.79%. Moreover, in assay [3], the viability increase is -0.51%. The viability in assay [4] is 103%; in assay [5] it was 100%. In addition, the inhibition in assay [6] was 0.685%. For the same compound, the RAM network inhibition in assay [7] was 2.6%.

On to `O=C(NCCc1ccc(Cl)cc1)c1cnc2n(c1=O)CCS2`, for which the growth inhibition was -1.75% in assay [1] and -8.11% in assay [2]. Besides, the viability increase in assay [3] is 3.85%. The viability was 95% in assay [4] and 92.1% in assay [5]. Moreover, the inhibition in assay [6] is 0.37%. Also, in assay [7], the RAM network inhibition was 9.74%.

These data come from PubChem BioAssay.
